Zone of inhibition, MIC and fold change (FC) data for six compounds are collected here from ChEMBL document CHEMBL1671746, “TelA contributes to the innate resistance of Listeria monocytogenes to nisin and other cell wall-acting antibiotics” (2010).

What all share (format): functional
Assay [1] has as its system Listeria monocytogenes. The assay can be described thus: Antibacterial activity against 10^7 CFU/ml wild-type Listeria monocytogenes EGD-e Serovar 1/2a […] after 16 hrs by disk diffusion assay. The conditions noted are these: read-out: IZ. A digest of the protocol:
(§1)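 Stationary-phase (16 h) cultures were diluted to 10^7 CFU/ml and swabbed onto TSA-YE. 6-mm disks carrying a single antibiotic were laid on the agar. Zones of inhibition were measured after overnight (16 h) growth.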

The test system of assay [2] is Listeria monocytogenes. The experiment in a line: Antibacterial activity against 10^5 CFU/ml wild-type Listeria monocytogenes EGD-e Serovar 1/2a after 16 hrs by two fold serial dilution method. A digest of the protocol: (§2)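 Broth microdilution in TSB-YE: 2-fold serial dilutions of antimicrobial mixed 1:1 with target cells at 10^5 CFU/ml. Incubated 20 h for HPLC-purified nisin A, 16 h for other antimicrobials. MIC is the lowest concentration giving no visible growth. For nisin and gallidermin, the μg/ml value is converted from a μM value.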

Assay [3] has as its system Listeria monocytogenes. The assay can be described thus: Ratio of MIC wild-type Listeria monocytogenes EGD-e Serovar 1/2a to MIC for telA-deficient Listeria monocytogenes EGD-e Serovar 1/2a. The method, boiled down: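 Both MICs come from the TSB-YE 2-fold broth microdilution (10^5 CFU/ml; 20 h for purified nisin A, 16 h for others). The ratio compares the parent EGDe MIC with the ΔtelA MIC.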

The subject of assay [4] is Listeria monocytogenes. The assay can be described thus: Antibacterial activity against 10^5 CFU/ml telA-deficient Listeria monocytogenes EGD-e Serovar 1/2a after 16 hrs by two fold serial dilution method. A digest of the protocol:
as §2

The test system of assay [5] is Listeria monocytogenes. The experiment in a line: Antibacterial activity against 10^7 CFU/ml telA-deficient Listeria monocytogenes EGD-e Serovar 1/2a at 10 ug after 16 hrs by disk diffusion assay. The conditions noted are these: read-out: IZ. A digest of the protocol: as §1
The subject of assay [6] is Listeria monocytogenes. The experiment in a line: Antibacterial activity against 10^7 CFU/ml telA-deficient Listeria monocytogenes EGD-e Serovar 1/2a at 30 ug after 16 hrs by disk diffusion assay. The note with it: read-out: IZ. The method, boiled down:
as §1

For assay [7], the system named is Listeria monocytogenes. The experiment in a line: Antibacterial activity against 10^7 CFU/ml wild-type Listeria monocytogenes EGD-e Serovar 1/2a at 30 ug after 16 hrs by disk diffusion assay. The note with it: read-out: IZ. A digest of the protocol:
as §1

Assay [8] has as its system Listeria monocytogenes. The assay can be described thus: Antibacterial activity against 10^7 CFU/ml wild-type Listeria monocytogenes EGD-e Serovar 1/2a at 5 ug after 16 hrs by disk diffusion assay. The conditions noted are these: read-out: IZ. The method, boiled down:
as §1

Assay [9] has as its system Listeria monocytogenes. The assay can be described thus: Antibacterial activity against 10^7 CFU/ml telA-deficient Listeria monocytogenes EGD-e Serovar 1/2a at 5 ug after 16 hrs by disk diffusion assay. The note with it: read-out: IZ. A digest of the protocol:
as §1

Assay [10] has as its system Listeria monocytogenes. The experiment in a line: Antibacterial activity against 10^7 CFU/ml wild-type Listeria monocytogenes EGD-e Serovar 1/2a at 1 ug after 16 hrs by disk diffusion assay. The note with it: read-out: IZ. The method, boiled down:
(§3)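 Stationary-phase (16 h) cultures diluted to 10^7 CFU/ml and swabbed onto TSA-YE agar. Six-millimetre disks infused with antibiotic placed on plates. Inhibition zones measured after overnight (16 h) growth. Strains grown at 37°C in tryptic soy broth with yeast extract.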

Assay [11] concerns Listeria monocytogenes. The experiment in a line: Antibacterial activity against 10^7 CFU/ml telA-deficient Listeria monocytogenes EGD-e Serovar 1/2a […] after 16 hrs by disk diffusion assay. The conditions noted are these: read-out: IZ. A digest of the protocol: as §3

Values after ≈ are worked out from the molar mass of the structure shown. Bridge positions count the residues as written; N and C are the ends. Square brackets hold non-standard residues; d marks the D form. Peptide text beside a SMILES is read from it. * marks the point of attachment. Ileψ(thiazoline)Cys = CC[C@H](C)[C@H](N)C1=N[C@H](C(=O)*)CS1; dOrn = NCCC[C@@H](N)C(=O)O

Consider `CC[C@H](C)[C@H](N)C1=N[C@H](C(=O)N[C@@H](CC(C)C)C(=O)N[C@H](CCC(=O)O)C(=O)N[C@H](C(=O)N[C@H]2CCCCNC(=O)[C@H](CC(N)=O)NC(=O)[C@@H](CC(=O)O)NC(=O)[C@H](Cc3cnc[nH]3)NC(=O)[C@@H](Cc3ccccc3)NC(=O)[C@H]([C@@H](C)CC)NC(=O)[C@@H](CCCN)NC2=O)[C@@H](C)CC)CS1` [BACITRACIN] ({Ileψ(thiazoline)Cys}-L[dE]IK[dOrn]I[dF]H[dD]N; lactam 4-C), for which the zone of inhibition at 10 µg/disc was found to be 12.5 mm in the assay on Listeria monocytogenes [1] and 15.1 mm in the assay with Listeria monocytogenes [5]. For the same compound, the values for the minimum inhibitory concentration (MIC) in the assay on Listeria monocytogenes [2] and against Listeria monocytogenes [4] were 256 µg/mL (≈ 180 µM) and 128 µg/mL (≈ 90 µM), respectively. In addition, in the assay with Listeria monocytogenes [3], the fold change (FC) is 2.

With `CO/N=C(\C(=O)N[C@@H]1C(=O)N2C(C(=O)O)=C(COC(C)=O)CS[C@H]12)c1csc(N)n1` [CEFOTAXIME], the zone of inhibition at 30 µg/disc with Listeria monocytogenes [6] is 23.7 mm; in the assay on Listeria monocytogenes [7], 21.3 mm. Besides, the minimal inhibitory concentration (MIC) is 2 µg/mL (≈ 4.39 µM) in the assay on Listeria monocytogenes [2] and 1 µg/mL (≈ 2.2 µM) in the assay with Listeria monocytogenes [4]. The fold change (FC) with Listeria monocytogenes [3] came to 2.

`CO/N=C(\C(=O)N[C@@H]1C(=O)N2C(C(=O)O)=C(COC(N)=O)CS[C@H]12)c1ccco1` [CEFUROXIME]: the zone of inhibition at 30 µg/disc in the assay with Listeria monocytogenes [6] was determined as 24.4 mm; in the assay with Listeria monocytogenes [7] it was 21.1 mm. For the same compound, the MIC in the assay with Listeria monocytogenes [2] stood at 2.87 µg/mL (≈ 6.76 µM); against Listeria monocytogenes [4], 1.44 µg/mL (≈ 3.39 µM). For the same compound, the fold change (FC) in the assay with Listeria monocytogenes [3] stood at 2.

As to `C/C=C(/NC(=O)[C@H](CCCCN)NC(=O)[C@H](C)NC(=O)[C@H]1CS[C@@H](C)[C@@H](NC(=O)[C@H]2CSC[C@@H](NC(=O)[C@H](C)NC(=O)[C@@H](N)[C@@H](C)CC)C(=O)N[C@@H](CCCCN)C(=O)N[C@@H](Cc3ccccc3)C(=O)N[C@@H](CC(C)C)C(=O)N2)C(=O)N2CCC[C@H]2C(=O)NCC(=O)N1)C(=O)NCC(=O)N[C@@H]1CSC[C@H]2NC(=O)[C@H](Cc3ccc(O)cc3)NC(=O)[C@@H](CS/C=C/NC2=O)NC(=O)[C@H](CC(N)=O)NC(=O)[C@H](Cc2ccccc2)NC1=O` [GALLIDERMIN], the MIC with Listeria monocytogenes [2] was 1.97 µg/mL (≈ 0.91 µM); in the assay with Listeria monocytogenes [4] it was 0.246 µg/mL (≈ 0.114 µM). For the same compound, in the assay on Listeria monocytogenes [3], the fold change (FC) worked out at 8.

Regarding `COc1cccc(OC)c1C(=O)N[C@@H]1C(=O)N2[C@@H]1SC(C)(C)[C@@H]2C(=O)O` [METHICILLIN], the zone of inhibition at 5 µg/disc in the assay with Listeria monocytogenes [8] is 25.6 mm; in the assay with Listeria monocytogenes [9], 26.7 mm.

As for `Cc1onc(-c2ccccc2)c1C(=O)N[C@@H]1C(=O)N2[C@@H]1SC(C)(C)[C@@H]2C(=O)O` [OXACILLIN], the zone of inhibition at 1 µg/disc amounted to 10.7 mm in the assay on Listeria monocytogenes [10] and 12.3 mm in the assay with Listeria monocytogenes [11].
